ChEMBL document CHEMBL3244255, “Methotrexate analogues. 10. Direct coupling of methotrexate and diethyl L-glutamate in the presence of peptide bond-forming reagents” (J Med Chem, 1978)
Converted amounts (≈) assume the structure as drawn.

Experiments:
[1] = Retardation factor of the compound using C6H6-MeOH-AcOH at ratio of 45:30:1 as solvent system by thin layer chromatography; assay type: physicochemical
[2] = Retardation factor of the compound using C6H6-MeOH-AcOH at ratio of 9:6:1 as solvent system by thin layer chromatography; assay type: physicochemical
[3] = Retardation factor of the compound using C6H6-MeOH-AcOH at ratio of 9:3:1 as solvent system by thin layer chromatography; assay type: physicochemical
[4] = Retardation factor of the compound using CHCl3-MeOH at ratio of 1:1 as solvent system by thin layer chromatography; assay type: physicochemical
[5] = Retardation factor of the compound using CHCl3-MeOH at ratio of 3:1 as solvent system by thin layer chromatography; assay type: physicochemical
[6] = Retardation factor of the compound using CHCl3-MeOH at ratio of 6:1 as solvent system by thin layer chromatography; assay type: physicochemical
L1210 [7] = assay: Antitumor activity against mouse L1210 cells xenografted in mouse assessed as increase in median host lifespan at 160 mg/kg, ip administered q3d on days 1, 4 and 7; assay type: functional; conditions: route intraperitoneal
Procedure, shortened: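 Mice implanted ip with 10^5 L1210 leukemia cells. Drug was dissolved in 0.005 M sodium phosphate buffer, pH 7.4, freshly prepared before use, and injected ip on days 1, 4 and 7 after implantation. The dose range tested was 20–160 mg/kg. Five mice per group, 15 controls. Read-out is the percent increase in median life span versus untreated mice.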

Mus musculus = assay: Toxicity in mouse xenografted with mouse L1210 cells assessed as body weight loss at 80 to 160 mg/kg, ip administered q3d on days 1,4 and 7; assay type: organism-based; set-up: dose 80-160 mg/kg, route intraperitoneal; conditions: in vivo
Procedure, shortened: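 Mice were implanted ip with 10^5 L1210 cells and dosed ip on days 1, 4 and 7 after implantation. Soluble compounds were dissolved in freshly prepared 0.005 M sodium phosphate, pH 7.4; an insoluble one was suspended in 10% Tween 80. Groups had five mice, with 15 untreated controls, and body weight loss was scored as toxicity.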

CCRF-CEM = assay: Growth inhibition of human CCRF-CEM cells; assay type: functional; conditions: read-out: ID50 (the source's name)
Procedure, shortened: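 Human lymphoblastic leukaemia CCRF-CEM cells were grown in culture with the compound, and the concentration giving 50% growth inhibition (ID50) was reported in µg/mL.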

L1210 [8] = assay: Anticancer activity against mouse L1210 cells xenografted in mouse assessed as increase in median host survival at 120 mg/kg, ip administered q3d on days 1, 4, 7; assay type: functional; conditions: route intraperitoneal
L1210 [9] = assay: Antitumor activity against mouse L1210 cells xenografted in mouse assessed as increase in median host lifespan at 15 mg/kg, ip administered q3d on days 1, 4 and 7; assay type: functional; conditions: route intraperitoneal
Procedure, shortened: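 L1210 murine leukemia, 10^5 cells implanted ip; drug given ip on days 1, 4 and 7 after implantation, as disodium salt in aqueous solution. Five mice per treated group, 15 untreated controls. Read-out is the percent increase in median survival time over untreated mice.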

Compound	Rf [1]	Rf [2]	Rf [3]	Rf [4]	Rf [5]	Rf [6]	Activity (L1210 [7])	Activity (Mus musculus)	IC50 (CCRF-CEM)	survival at 120 mg/kg (L1210 [8])	Activity (L1210 [9])
CCOC(=O)CC[C@H](NC(=O)CC[C@H](NC(=O)c1ccc(N(C)Cc2cnc3nc(N)nc(N)c3n2)cc1)C(=O)O)C(=O)OCC [listing 1 of 2 here]	0.44	0.35	0.2	0.23	0.02	0.01	40%	Toxic	0.88 mg/L (≈ 1.38 µM)		
CCOC(=O)CC[C@H](NC(=O)[C@H](CCC(=O)O)NC(=O)c1ccc(N(C)Cc2cnc3nc(N)nc(N)c3n2)cc1)C(=O)OCC	0.58	0.46	0.31	0.28	0.1	0.04	10%	Toxic	> 10 mg/L		
CCOC(=O)CC[C@H](NC(=O)CC[C@H](NC(=O)c1ccc(N(C)Cc2cnc3nc(N)nc(N)c3n2)cc1)C(=O)N[C@@H](CCC(=O)OCC)C(=O)OCC)C(=O)OCC				0.82	0.78	0.46			3.8 mg/L (≈ 4.61 µM)		
CCOC(=O)CC[C@H](NC(=O)CC[C@@H](NC(=O)c1ccc(N(C)Cc2cnc3nc(N)nc(N)c3n2)cc1)C(=O)N[C@@H](CCC(=O)OCC)C(=O)OCC)C(=O)OCC				0.82	0.77	0.43			9 mg/L (≈ 10.9 µM)		
CCOC(=O)CC[C@H](NC(=O)CC[C@H](NC(=O)c1ccc(N(C)Cc2cnc3nc(N)nc(N)c3n2)cc1)C(=O)OCC)C(=O)OCC				0.79	0.76	0.44			1.8 mg/L (≈ 2.7 µM)		
CCOC(=O)CC[C@H](NC(=O)c1ccc(N(C)Cc2cnc3nc(N)nc(N)c3n2)cc1)C(=O)N[C@@H](CCC(=O)OCC)C(=O)OCC				0.79	0.73	0.4			0.85 mg/L (≈ 1.27 µM)		
CCOC(=O)CC[C@H](NC(=O)CC[C@H](NC(=O)c1ccc(N(C)Cc2cnc3nc(N)nc(N)c3n2)cc1)C(=O)O)C(=O)OCC [listing 2 of 2 here]										77%	
CCOC(=O)CCC(NC(=O)CCC(NC(=O)c1ccc(N(C)Cc2cnc3nc(N)nc(N)c3n2)cc1)C(=O)NC(CCC(=O)OCC)C(=O)OCC)C(=O)OCC (mixture of isomers)	0.82	0.68	0.47	0.82	0.77	0.4					
CN(Cc1cnc2nc(N)nc(N)c2n1)c1ccc(C(=O)N[C@@H](CCC(=O)[O-])C(=O)[O-])cc1.[Na+].[Na+] [METHOTREXATE SODIUM]											60%
CN(Cc1cnc2nc(N)nc(N)c2n1)c1ccc(C(=O)N[C@@H](CCC(=O)O)C(=O)O)cc1 [METHOTREXATE]									0.003 mg/L (≈ 0.0066 µM)		
